Experimental findings from ChEMBL document CHEMBL1165904, “Design, synthesis and 3D-QSAR of beta-carboline derivatives as potent antitumor agents” (Eur J Med Chem, 2010) are described below.

Molecules are shown by their SMILES.

Format in all cases: functional, cell-based
In one test the test system is Bel-7402. Description: Cytotoxicity against human Bel7402 cells by MTT assay. The gist of the method: (§1)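 Tumour cells cultured in RPMI-1640 with 10% (v/v) fetal calf serum plus penicillin and streptomycin, at 37 °C, humidified 5% CO2. Compounds from DMSO stocks; final DMSO in medium 2% (v/v) or lower. Assay in 96-well microtitre cultures with MTT staining. IC50 taken as concentration causing 50% growth inhibition relative to untreated cells.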
Background: Tetrazolium dyes change colour on reduction, which living cells bring about.

The subject of a further test is HeLa. Description: Cytotoxicity against human HeLa cells by MTT assay. The essentials: as §1
A further test concerns MCF7. The test is described as follows: Cytotoxicity against human MCF7 cells by MTT assay. The gist of the method:
as §1

Another test has as its system BGC-823. Description: Cytotoxicity against human BGC823 cells by MTT assay. The gist of the method: as §1
The next test concerns HepG2. Description: Cytotoxicity against human HepG2 cells by MTT assay. The essentials:
as §1

For `CCCCOc1ccc2c3ccnc(C)c3n(CC(C)C)c2c1`, the IC50 was 42.5 µM in the test with Bel-7402; 20.8 µM with HeLa; 7.2 µM in the test on MCF7; 12.1 µM in the test on BGC-823; 12.1 µM in the test with HepG2 (read-out: IC50); 12 µM in the test on HepG2 (read-out: pIC50 (converted)).
For the molecule `Cc1nccc2c3ccc(OCc4ccccc4)cc3n(CC(C)C)c12`, the IC50 in the test with Bel-7402 was 26.8 µM; in the test on HeLa, 50.5 µM; in the test on MCF7, 54.1 µM; in the test on BGC-823, 36 µM; with HepG2 (read-out: IC50) it was 22.2 µM; in the test on HepG2 (read-out: pIC50 (converted)) it was 22.4 µM.
On to `Cc1nccc2c3ccc(OC(C)C)cc3n(CCCc3ccccc3)c12`, for which the IC50 in the test with Bel-7402 was 36.2 µM; in the test with HeLa it was 48.6 µM; in the test on MCF7, 45.3 µM; in the test with BGC-823 it was 16.3 µM; with HepG2 (read-out: IC50), 14.6 µM; in the test with HepG2 (read-out: pIC50 (converted)), 14.5 µM.
As to `CCn1c2cc(OCc3c(F)c(F)c(F)c(F)c3F)ccc2c2cc[n+](Cc3ccccc3)c(C)c21`, the IC50 is 4 µM in the test with Bel-7402; 0.93 µM in the test with HeLa; 5.7 µM in the test on MCF7; 4.6 µM in the test on BGC-823; 1.6 µM in the test on HepG2 (read-out: IC50); 1.58 µM with HepG2 (read-out: pIC50 (converted)).
For `CCCCOc1ccc2c3cc[n+](Cc4ccccc4)c(C)c3n(CC(C)C)c2c1`, the IC50 was 5.3 µM in the test on Bel-7402; 2.6 µM in the test on HeLa; 5.3 µM in the test with MCF7; 6.8 µM in the test on BGC-823; 1.8 µM in the test on HepG2 (read-out: IC50); 1.82 µM with HepG2 (read-out: pIC50 (converted)).
Take `Cc1c2c(cc[n+]1Cc1ccccc1)c1ccc(OCc3ccccc3)cc1n2CC(C)C`: the IC50 in the test on Bel-7402 is 5 µM; with HeLa it was 12.4 µM; in the test on MCF7, 3.9 µM; in the test on BGC-823 it was 5.2 µM; in the test on HepG2 (read-out: IC50), 1.9 µM; in the test on HepG2 (read-out: pIC50 (converted)) it was 1.91 µM.
Turning to `Cc1nccc2c3ccc(OCc4ccccc4)cc3n(CCCc3ccccc3)c12`, the IC50 in the test with Bel-7402 is 29.4 µM; with HeLa it was 72.6 µM; with MCF7 it was 63.3 µM; in the test with BGC-823, 19.5 µM; with HepG2 (read-out: IC50) it was 15.7 µM; in the test with HepG2 (read-out: pIC50 (converted)), 15.8 µM.
As for `Cc1nccc2c3ccc(OCc4c(F)c(F)c(F)c(F)c4F)cc3n(CCCc3ccccc3)c12`, the IC50 with Bel-7402 is 18.6 µM; with HeLa, 73.5 µM; in the test on MCF7 it was 38.7 µM; with BGC-823 it was 7.88 µM; in the test on HepG2 (read-out: IC50), 147 µM; in the test with HepG2 (read-out: pIC50 (converted)), 148 µM.
Regarding `CCCCCCCCOc1ccc2c3cc[n+](Cc4ccccc4)c(C)c3n(CCCc3ccccc3)c2c1`, the IC50 with Bel-7402 is 2 µM; in the test with HeLa, 2.2 µM; with MCF7, 5.3 µM; in the test with BGC-823, 3.9 µM; with HepG2 (read-out: IC50) it was 3.9 µM; in the test on HepG2 (read-out: pIC50 (converted)), 3.89 µM.
`CCOc1ccc2c3cc[n+](Cc4ccccc4)c(C)c3n(CC)c2c1`: the IC50 in the test with Bel-7402 was 12.6 µM; with HeLa, 2.2 µM; in the test with MCF7, 8.1 µM; in the test with BGC-823, 9.2 µM; in the test with HepG2 (read-out: IC50), 14.3 µM; with HepG2 (read-out: pIC50 (converted)) it was 14.5 µM.
As for `CCCCCCCCOc1ccc2c3ccnc(C)c3n(CCCc3ccccc3)c2c1`, the IC50 in the test on Bel-7402 was 21.8 µM; with HeLa, 69.6 µM; with MCF7, 45.9 µM; in the test on BGC-823 it was 17.4 µM; in the test on HepG2 (read-out: IC50), 105 µM; in the test on HepG2 (read-out: pIC50 (converted)) it was 105 µM.
